Test results from ChEMBL document CHEMBL4052626, “Identification of thiazolo[5,4-d]pyrimidine derivatives as potent antiproliferative agents through the drug repurposing strategy” (Eur J Med Chem, 2017).
Activity calls are given as the source filed them. The calls are words filed in the database; no cut-off is given here.

Key:
[1] = system: HGC-27; test: Antiproliferative activity against human HGC27 cells after 72 hrs by MTT assay; type: functional, cell-based; conditions: HGC-27, 72 h
Outline: (§1)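 Cells in exponential growth were plated at 3,000 per well and left 24 h. Medium was then replaced with fresh medium holding graded compound concentrations, and incubation ran 72 h. Viability was read by MTT at 570 nm.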

[2] = system: NCI-H1650; test: Antiproliferative activity against human NCI-H1650 cells after 72 hrs by MTT assay; type: functional, cell-based; conditions: NCI-H1650, 72 h; outline: as §1
[3] = system: MGC-803; test: Antiproliferative activity against human MGC803 cells after 72 hrs by MTT assay; type: functional, cell-based; conditions: MGC-803, 72 h; outline: as §1
[4] = system: MGC-803; test: Antimigratory activity against human MGC803 cells assessed as reduction in wound healing at 1 uM by inverted microscopic method; type: functional, cell-based; conditions: TDE = time-dependent effect
Outline: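 MGC803 in 24-well format were scratched with a 10 µL tip. Cells were then incubated with graded compound concentrations for the indicated times. Wound closure was photographed under an inverted microscope.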

[5] = system: GES1; test: Cytotoxicity against human GES-1 cells after 72 hrs by MTT assay; type: cell-based; conditions: GES1, 72 h; outline: as §1
[6] = system: MGC-803; test: Induction of apoptosis in human MGC803 cells assessed as increase in cleaved caspase-3 protein levels at 1 to 5 uM after 24 by Western blot analysis; type: functional, cell-based
Outline: (§2)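 After 24 h treatment at graded concentrations, MGC803 were lysed 30 min in RIPA buffer with protease inhibitors and spun at 12,000 rpm for 10 min at 4 °C. Protein was quantified by BCA, then run on SDS-PAGE and blotted to nitrocellulose. Membranes were blocked in 5% milk for 2 h, incubated with primary antibodies overnight at 4 °C, then secondary (1:5000) for 2 h. Detection was by ECL.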

[7] = system: MGC-803; test: Induction of apoptosis in human MGC803 cells assessed as increase in Bax protein levels after 24 by Western blot analysis; type: functional, cell-based; outline: as §2
[8] = system: MGC-803; test: Induction of apoptosis in human MGC803 cells assessed as chromatin shrinkage at 1 to 5 uM after 24 hrs by Hoechst 33258 staining-based fluorescence microscopic analysis; type: functional, cell-based
Outline: (§3)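 MGC803 were seeded at 2×10^5/well and allowed to adhere overnight. They were exposed to graded concentrations for 24 h, then stained with Hoechst 33258 for 30 min in the dark. Nuclear morphology was examined by fluorescence microscopy.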

[9] = system: MGC-803; test: Induction of apoptosis in human MGC803 cells at 5 uM after 24 hrs by annexin V-FITC/propidium iodide staining-based assay (reference value: 2.3%); type: functional
[10] = system: MGC-803; test: Induction of apoptosis in human MGC803 cells assessed as cell rounding at 1 to 5 uM after 24 hrs by Hoechst 33258 staining-based fluorescence microscopic analysis; type: functional; outline: as §3
[11] = system: MGC-803; test: Antiproliferative activity against human MGC803 cells assessed as reduction in colony formation at 3 uM after 9 days by crystal violet staining-based clonogenic assay relative to control; type: functional; conditions: MGC-803, 216 h
Outline: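 MGC803 were seeded at 1000 cells/well, allowed 24 h, then given fresh medium with graded compound concentrations for 9 days. Cells were PBS-washed, fixed in 4% paraformaldehyde and stained with 0.1% crystal violet. A colony was counted as >10 cells. Inhibition rate = (1 − treated count/control count) × 100%. Run in triplicate.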

[12] = system: MGC-803; test: Induction of apoptosis in human MGC803 cells assessed as formation of apoptotic bodies at 1 to 5 uM after 24 hrs by Hoechst 33258 staining-based fluorescence microscopic analysis; type: functional, cell-based; outline: as §3
[13] = Selectivity index, ratio of IC50 for human GES-1 cells to IC50 for human MGC803 cells; type: functional
Outline: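 SI equals IC50 in GES-1 divided by IC50 in MGC803. Both IC50s come from 72 h exposure in the MTT viability assay, with 3,000 cells/well plated 24 h before dosing. Each is the mean ± SD of three independent experiments.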

[14] = system: MGC-803; test: Induction of apoptosis in human MGC803 cells assessed as decrease in BCL-2 protein levels at 1 to 5 uM after 24 hrs by Western blot analysis; type: functional, cell-based; outline: as §2
[15] = system: MGC-803; test: Induction of apoptosis in human MGC803 cells at 2 uM after 24 hrs by annexin V-FITC/propidium iodide staining-based assay (reference value: 2.3%); type: functional
[16] = system: MGC-803; test: Induction of apoptosis in human MGC803 cells after 24 hrs by annexin V-FITC/propidium iodide staining-based assay; type: functional, cell-based
[17] = system: MGC-803; test: Induction of apoptosis in human MGC803 cells assessed as increase in cleaved caspase-9 protein levels at 1 to 5 uM after 24 by Western blot analysis; type: functional, cell-based; outline: as §2
[18] = system: MGC-803; test: Induction of apoptosis in human MGC803 cells at 1 uM after 24 hrs by annexin V-FITC/propidium iodide staining-based assay (reference value: 2.3%); type: functional

| SMILES | IC50 [1] [µM] | IC50 [2] [µM] | IC50 [3] [µM] | further results |
| --- | --- | --- | --- | --- |
| CCCSc1nc(N2CCOCC2)c2nc(Nc3ccccn3)sc2n1 | 8.84 | 7.73 | 9.35 | – |
| c1ccc(CSc2nc(N3CCOCC3)c3nc(Nc4ccccc4)sc3n2)cc1 | 1.23 | 2.1 | 1.03 | Activity [4]: Tde; IC50 [5]: 39 µM; Activity [6]: Active; Activity [7]: Dose-dependent effect; Activity [8]: Active; Activity [9]: 73.9%; Activity [10]: Active; inhibition at 3 µM [11]: 86%; Activity [12]: Active; Ratio IC50 [13]: 37.8; Activity [14]: Active; Activity [15]: 43.8%; Activity [16]: Dose-dependent effect; Activity [17]: Active; Activity [18]: 11.5% |
| CCCSc1nc(NCCc2cccs2)c2nc(Nc3ccccc3)sc2n1 | 17.7 | 10 | 11.3 | – |
| CCCSc1nc(NCCc2cc3ccccc3[nH]2)c2nc(Nc3ccccc3)sc2n1 | 16.2 | 9.62 | 6.99 | – |
| CCCSc1nc(Nc2ccccc2)c2nc(Nc3ccccc3)sc2n1 | 35.3 | 12.1 | 24.4 | – |
| CCCSc1nc(N2CCOCC2)c2nc(Nc3ccccc3Cl)sc2n1 | 11.3 | 21.7 | 3.4 | – |
| CCCSc1nc(N2CCOCC2)c2nc(Nc3cccc4ccccc34)sc2n1 | 21.8 | 9.73 | 17.7 | – |
| CCCCc1ccc(Nc2nc(SCCC)nc3sc(Nc4ccccc4)nc23)cc1 | 13.1 | 14.8 | 17.4 | – |
| CCCSc1nc(Nc2ccc(OC)cc2)c2nc(Nc3ccccc3)sc2n1 | 30.9 | 20.7 | > 64 | – |
| CCCSc1nc(NCc2ccc(O)cc2)c2nc(Nc3ccccc3)sc2n1 | 17.3 | 9.23 | 21.9 | – |
| CCCSc1nc(N2CCSCC2)c2nc(Nc3ccccc3)sc2n1 | 28.5 | 12.9 | 12.3 | – |
| CCCSc1nc(N2CCOCC2)c2nc(Nc3ccccc3)sc2n1 | 9.51 | 4.18 | 5.81 | – |
| O=c1[nH]cc(F)c(=O)[nH]1 [FLUOROURACIL] | 8.22 | 12.5 | – | – |
| CCCSc1nc(Nc2ccc(Cl)cc2)c2nc(Nc3ccccc3)sc2n1 | 20.3 | 12 | 12.5 | – |
| CCCSc1nc(N2CCN(Cc3ccccc3)CC2)c2nc(Nc3ccccc3)sc2n1 | > 64 | 27 | 18.8 | – |
| CCCSc1nc(NCc2ccco2)c2nc(Nc3ccccc3)sc2n1 | 28 | 26.1 | > 64 | – |
| CCCSc1nc(NC2CC2)c2nc(Nc3ccccc3)sc2n1 | 32.4 | 41.7 | > 64 | – |
